# Reference: ChEMBL document CHEMBL3272230, “Hypoglycemic alpha-cycloalkylphenylmehtyl, furanalkyl, and thiophenealkyl lactamimides” (1976)
# What was measured:
# Type in all cases: functional
# Rattus norvegicus [1] = experiment: Hypoglycemic activity in fasted glucose primed Sprague-Dawley rat assessed as plasma glucose level at 12.5 mg/kg administered via oral gavage measured after 2 hrs by glucose-oxidase method relative to control
# Summary of the method: (§1)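 Young male Sprague-Dawley rats, 105-115 g, fasted overnight. Glucose 1 g/kg given subcutaneously, then test compound immediately by gavage. Blood taken 2 h later and plasma glucose measured by glucose oxidase. Six treated rats per group against six glucose-primed controls given vehicle only by gavage. Result expressed as % reduction versus control; values over 20% significant at p ≤ 0.05.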
# Rattus norvegicus [2] = experiment: Hypoglycemic activity in fasted glucose primed Sprague-Dawley rat assessed as plasma glucose level at 100 mg/kg administered via oral gavage measured after 2 hrs by glucose-oxidase method relative to control; summary of the method: as §1
# Rattus norvegicus [3] = experiment: Hypoglycemic activity in fasted glucose primed Sprague-Dawley rat assessed as plasma glucose level at 50 mg/kg administered via oral gavage measured after 2 hrs by glucose-oxidase method relative to control; summary of the method: as §1
# Rattus norvegicus [4] = experiment: Hypoglycemic activity in fasted glucose primed Sprague-Dawley rat assessed as plasma glucose level at 25 mg/kg administered via oral gavage measured after 2 hrs by glucose-oxidase method relative to control; summary of the method: as §1
# Rattus norvegicus [5] = experiment: Hypoglycemic activity in fasted glucose primed Sprague-Dawley rat assessed as plasma glucose level at 200 mg/kg administered via oral gavage measured after 2 hrs by glucose-oxidase method relative to control; summary of the method: as §1
# Rattus norvegicus [6] = experiment: Hypoglycemic activity in fasted glucose primed Sprague-Dawley rat assessed as plasma glucose level at 6 mg/kg administered via oral gavage measured after 2 hrs by glucose-oxidase method relative to control
Compound,inhibition in vivo at 12.5 mg/kg (Rattus norvegicus [1]) [%],inhibition in vivo at 100 mg/kg (Rattus norvegicus [2]) [%],inhibition in vivo at 50 mg/kg (Rattus norvegicus [3]) [%],inhibition in vivo at 25 mg/kg (Rattus norvegicus [4]) [%],inhibition in vivo at 200 mg/kg (Rattus norvegicus [5]) [%],inhibition in vivo at 6 mg/kg (Rattus norvegicus [6]) [%]
c1csc(C(/N=C2\CCCCCCN2)C2CC2)c1 (stereo unspecified),17,50,–,–,–,–
c1ccc(C(/N=C2\CCCCCN2)C2CCCC2)cc1 (stereo unspecified),12,46,–,–,–,–
COc1ccc(C(/N=C2\CCCCCN2)C2CC2)cc1 (stereo unspecified),1,40,–,–,–,–
COc1ccc(C(/N=C2\CCC(C(C)(C)C)CCN2)C2CC2)cc1 (stereo unspecified),–,17,–,–,–,–
c1ccc(C(/N=C2\CCCCN2)C2CC2)cc1 (stereo unspecified),1,36,33,23,–,–
c1ccc(C(/N=C2\CCCCCN2)C2CC2)cc1 (stereo unspecified),5,51,41,18,–,–
c1ccc(C(/N=C2\CCCCCCN2)C2CC2)cc1 (stereo unspecified),0,58,46,26,–,–
Cc1ccc(C(/N=C2\CCCCCN2)C2CC2)c(C)c1 (stereo unspecified),14,56,43,29,–,–
Cc1ccc(C(/N=C2\CCCCCCCN2)C2CC2)c(C)c1 (stereo unspecified),17,61,47,37,–,–
c1ccc2c(C(/N=C3\CCCCCN3)C3CC3)cccc2c1 (stereo unspecified),–,21,–,–,–,–
c1ccc(C(/N=C2\CCCCCN2)C2CCC2)cc1 (stereo unspecified),14,44,–,–,–,–
c1ccc(C(/N=C2\CCCCCN2)C2CCCCC2)cc1 (stereo unspecified),–,0,–,–,–,–
c1ccc(C(/N=C2\CCCCCN2)C2CCCCCC2)cc1 (stereo unspecified),–,6,–,–,–,–
c1coc(C/N=C2\CCCCCN2)c1,–,0,–,–,0,–
CC(Cc1cccs1)/N=C1\CCCCCN1 (stereo unspecified),0,41,–,–,–,–
CCC(Cc1cccs1)/N=C1\CCCN1 (stereo unspecified),–,35,–,–,–,–
CCC(Cc1cccs1)/N=C1\CCCCN1 (stereo unspecified),9,42,–,–,–,–
CCC(Cc1cccs1)/N=C1\CCCCCN1 (stereo unspecified),10,54,–,–,–,–

Compound,inhibition in vivo at 12.5 mg/kg (Rattus norvegicus [1]) [%],inhibition in vivo at 100 mg/kg (Rattus norvegicus [2]) [%],inhibition in vivo at 50 mg/kg (Rattus norvegicus [3]) [%],inhibition in vivo at 25 mg/kg (Rattus norvegicus [4]) [%],inhibition in vivo at 200 mg/kg (Rattus norvegicus [5]) [%],inhibition in vivo at 6 mg/kg (Rattus norvegicus [6]) [%]
CCC(Cc1cccs1)/N=C1\CCCCCCN1 (stereo unspecified),–,44,–,–,–,–
CCC(Cc1cccs1)/N=C1\CCCCCCCN1 (stereo unspecified),31,68,–,–,–,–
CCC(Cc1cccs1)/N=C1\CCC(C(C)(C)C)CCN1 (stereo unspecified),–,32,–,–,–,–
CC(/N=C1\CCCCCN1)C(C)c1cccs1 (stereo unspecified),0,46,–,–,–,–
C=CCC(Cc1cccs1)/N=C1\CCCCCN1 (stereo unspecified),14,65,49,–,–,–
c1csc(C(/N=C2\CCCCN2)C2CC2)c1 (stereo unspecified),–,28,–,–,–,–
c1csc(C(/N=C2\CCCCCN2)C2CC2)c1 (stereo unspecified),33,44,–,–,–,–
c1ccc(C(/N=C2\CCCCN2)c2ccco2)cc1 (stereo unspecified),13,27,28,10,–,–
c1ccc(C(/N=C2\CCCCCN2)c2ccco2)cc1 (stereo unspecified),5,52,37,34,–,–
c1ccc(C(/N=C2\CCCCCCN2)c2ccco2)cc1 (stereo unspecified),22,61,42,29,–,–
c1ccc(C(/N=C2\CCCCN2)c2cccs2)cc1 (stereo unspecified),13,32,–,31,–,–
c1ccc(C(/N=C2\CCCCCN2)c2cccs2)cc1 (stereo unspecified),23,50,46,36,–,–
c1ccc(C(/N=C2\CCCCCCN2)c2cccs2)cc1 (stereo unspecified),29,41,37,37,–,–
c1ccc(C(/N=C2\CCCCCCCCCCCN2)c2cccs2)cc1 (stereo unspecified),–,4,–,–,–,–
C1CCN/C(=N/[C@@H]2CCC[C@@H]2C2CCCCC2)CC1,33,53,49,42,–,13
c1ccc(C(/N=C2\CCCCN2)c2ccccc2)cc1,41,46,52,42,–,12
CCCCNC(=O)NS(=O)(=O)c1ccc(C)cc1 [TOLBUTAMIDE],16,41,43,29,–,–
